From PubChem BioAssay AID720543 (The Scripps Research Institute Molecular Screening Center, 2013) come the findings set out here.

Usually inhibition stands for the relative decrease from the control value, in per cent.

The structures appear in SMILES notation. “And” between values parts separate entries of the source, which are not always exact repeats. Equal entries are not always repeated. About 2,000 (0.54%) of roughly 370,000 compounds were called active.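 How the source made its calls: active means inhibition exceeding the mean over every tested compound plus 3 SD (cut at about 30% in these data); inactive means the rest.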 The entries come from a sample that favours actives as a whole. More than one record can exist for a structure, and the calls need not agree.

Chain of (Lyso)-N-acylphosphatidylethanolamine lipase (Mus musculus) (Q8VD66 whole entry, looked up): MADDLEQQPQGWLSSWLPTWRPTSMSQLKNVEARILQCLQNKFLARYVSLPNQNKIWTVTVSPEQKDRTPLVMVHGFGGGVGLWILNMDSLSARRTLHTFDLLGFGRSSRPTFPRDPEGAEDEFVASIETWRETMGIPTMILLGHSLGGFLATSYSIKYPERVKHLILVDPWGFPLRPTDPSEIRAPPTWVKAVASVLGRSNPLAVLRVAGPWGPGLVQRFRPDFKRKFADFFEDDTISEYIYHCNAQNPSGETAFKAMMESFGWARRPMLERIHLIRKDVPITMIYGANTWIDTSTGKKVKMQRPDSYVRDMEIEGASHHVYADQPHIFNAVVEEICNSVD

The target in the experiment is (Lyso)-N-acylphosphatidylethanolamine lipase (Mus musculus) (UniProt Q8VD66). Kind of experiment: mouse ABHD4 hydrolase activity blockers – biochemical, fluorescence polarization, primary screen (AID 720543). The settings on record: purified mABHD4, FP-Rh probe fluorescence polarization; at 8.92 µM; stronger effect = higher value. Put shortly:
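Assay system: mouse ABHD4 enzyme, wild type / Also added: fluorescent activity-based probe FP-Rh / Doses: single nominal dose of 8.92 µM, 0.89% DMSO final / Timing: 45 min compound pre-incubation plus 60 min probe step, 25 °C / Signal: FP readout, ex 525 nm / em 598 nm / Control set: S159A mutant/DMSO as 100%, compound-well median as 0%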
`O=C(NC(=S)Nc1ccc(Cl)c(C(=O)O)c1)c1cncc(Br)c1`: the inhibition was -0.66% (inactive).
Then `O=C(CSc1nnc(-c2ccccn2)n1-c1ccc(Cl)cc1)Nc1ccccc1-c1ccccc1`, with -9.15% (inactive).
As for `COc1ccccc1C1=Nc2cccc3cccc(c23)N1`, the inhibition is 56.6% (active).
Then `Cc1nnsc1C(=O)N/N=C/c1cccc(C(F)(F)F)c1`, with 3.14% (inactive).
Then `C/C(=N\NC(=O)CNC(=O)C(c1ccccc1)c1ccccc1)c1ccc(C)cc1`, with 0.45% (inactive); and `CN(CCO)c1cccc2c1S(=O)(=O)N(Cc1cn(Cc3ccc(C(F)(F)F)cc3)nn1)Cc1ccccc1O2`, with 1.41% (inactive).
Then `CCOC(=O)C1=C(C)NC(SC)=NC1c1ccccc1` (stereo not drawn), with 4.01% (inactive).
Turning to `COc1ccc(Br)cc1/C=N/Nc1ccc(Cl)c(C(=O)O)c1`, the inhibition was 40.3% (active).
Then `COC(=O)C1CCCCN1C(=O)c1ccc(OC2CCN(C(C)=O)CC2)c(OC)c1` (stereo not drawn), with -4.35% (inactive); and `COC(=O)c1cccc(Cn2ccc3ccc(-c4ccc5ccn(C(=O)C6CCCCC6)c5c4)cc32)c1`, with 3.18% (inactive); and `CC1CCCN(S(=O)(=O)c2ccc(-c3ccc(=O)[nH]n3)o2)C1` (stereo not drawn), with -2.46% (inactive).
Take `Cc1ccccc1CN1CCCCC(NC(=O)Nc2ccccc2F)C1=O` (stereo not drawn): the inhibition is 3.77% (inactive).
In the case of `CC1CCN(c2ccc(C(=O)O)cc2NS(=O)(=O)c2ccc(Br)s2)CC1`, the inhibition was 40.3% (active).
Then `Cc1c(NC(=O)C(=O)N/N=C/c2cccs2)c(=O)n(-c2ccccc2)n1C`, with 3.46% (inactive).
Then `Cc1ccccc1NC(=O)C1CCN(c2ncccn2)CC1`, with -7.6% (inactive); and `COC(=O)C1=C(C(=O)OC)C2C=C(C(C)C)C1C(=O)C2(C)O` (stereo not drawn), with -1.36% (inactive); and `CC(NC(=O)CCCC1CCCCC1)c1ccc(S(N)(=O)=O)cc1` (stereo not drawn), with -16% (inactive).
Regarding `O=C(N1CCOCC1)N1CC[C@H]2[C@H](CCCN2Cc2ccc(F)cc2)C1`, the inhibition was 4.72% (inactive).
Then `CCOc1ccc(Br)cc1CSC(=N)N`, with 4.65% (inactive); and `Cc1cc(Cl)c(S(=O)(=O)Nc2ccc3c(c2)OCCO3)cc1OCC(N)=O`, with -2.74% (inactive).
Then `Oc1ccc(N2CCN(C(=S)NCc3ccccc3)CC2)cc1`, with 14.8% (inactive).
Then `NNc1nc2c(Cl)cccc2s1`, with 70.2% (active); and `Cc1ccc(CN2CCCCC(NC(=O)C3CCCCC3)C2=O)cc1` (stereo not drawn), with -4.62% (inactive); and `O=C1C(=O)N(Cc2ccc(-c3ccsc3)cc2)c2ccc(OC(F)(F)F)cc21`, with 1.83% (inactive).
Regarding `C[C@@H](NC(=O)OC(C)(C)C)c1nnc(S(=O)(=O)Cc2ccccc2)o1`, the inhibition was 11.2% (inactive).
For the compound `CC(C)C(=O)N1c2ccccc2NC2=C(C(=O)CCC2)C1c1ccc(N(C)C)cc1` (stereo not drawn), the inhibition was 7.43% (inactive).
Then `CC(=O)N(c1ccc2oc(=O)sc2c1)S(=O)(=O)c1ccc(C)cc1`, with 7.97% (inactive); and `Cc1ccc(NS(=O)(=O)c2ccc3c(c2)n(C)c(=O)c(=O)n3C)c(C)c1`, with -1.8% (inactive); and `COc1cccc(CNC(=O)[C@H]2CCCN2C(=O)[C@H]2CCCN2C(=O)c2cc(F)cc(F)c2)c1`, with 1.83% (inactive).
Then `FC(F)(F)c1cccc(NC(=S)OC2CCC23CCC(c2ccccc2)CC3)c1` (stereo not drawn), with -21.8% (inactive); and `CN1c2ccc(C=O)c3c(C=O)ccc(c23)N(C)C1(C)C`, with 64.5% (active); and `CCOc1ccc2sc(NS(=O)(=O)c3ccc(N)cc3)nc2c1`, with 16.3% (inactive).
Consider `COCc1cccc(-c2csc(C(O)c3ccc(F)cc3)n2)c1` (stereo not drawn), for which the inhibition was -6.65% (inactive).
Turning to `CCC(=O)c1c(CC)c2n3c1=CC[C@H]3CC(Br)C=2` (stereo partly drawn), the inhibition is 3.54% (inactive).
Then `CC(C)(C)c1ccc(C(=O)Nc2cc(Cl)c(Br)cc2C(=O)O)cc1`, with -156% (inactive).
Then `COc1ccc(OC)c(NC(=O)c2ccc3c(c2)C(=O)N(c2ccc(OC(C)=O)cc2)C3=O)c1`, with 3.91% (inactive).
Then `COc1cc(C(=O)Nn2c(O)c(C3=c4ccccc4=NC3=O)sc2=S)ccc1O`, with 57.7% (active).
For `CCOC(=O)C1CCN(C(=O)C2(NC(=O)Nc3cccc(F)c3)CCCCC2)CC1`, the inhibition is -0.97% (inactive).
Then `CN1C(=O)c2cccc3c(N)ccc(c23)C1=O`, with 32.9% (active).
Then `CCC(=O)Nc1ccc2c(c1)C(=O)N(C)[C@@H]1CC[C@@H](CC(=O)NCCc3ccccc3)O[C@H]1CO2`, with -0.19% (inactive).
`O=C(O)c1ccc(N/N=C/c2cn(-c3ccccc3)nc2-c2cccs2)cc1`: the inhibition is 34.6% (active).
Then `CCOC(=O)C1CCN(C(=O)c2oc3ccc(S(=O)(=O)N4CCCCCC4)cc3c2C)CC1`, with 6.37% (inactive); and `CC1(C)OC(=O)C2=C(C[C@@H](C3CC3)O[C@H]2CCc2cccc(Cl)c2)O1`, with -7.3% (inactive); and `COC(=O)c1cc(N2CCNCC2)nc2ccccc12`, with 1.72% (inactive).
Then `CCc1c(C)nc2c(OC)cccc2c1Cl`, with 0.48% (inactive); and `Cc1noc(C)c1C(=O)N(CC(=O)NC1CCCC1)Cc1ccccc1F`, with 8.87% (inactive); and `CC/C(=C(/c1ccccc1)c1ccc(OCC[N+](C)(C)C)cc1)c1ccccc1`, with 30% (active).
Then `O=C(N/N=C/c1ccc(O)c(O)c1)C1c2ccccc2Oc2ccccc21`, with 26.1% (inactive); and `O=S1(=O)c2ccc(Br)cc2-n2nncc2CN1Cc1cccc(Cl)c1`, with -5.52% (inactive); and `Cc1ccc2c(C)c(C(=O)N(C)CCC3CCCCO3)oc2c1C` (stereo not drawn), with 2.89% (inactive).
Take `CCn1c(=O)n2n(c1=O)[C@@]1(C=C3CCCC[C@H]32)N=C(NC(=O)c2ccccc2)N(Cc2ccccc2)[C@H]1Cc1ccccc1`: the inhibition is 5.91% (inactive).
Then `Cc1ccc(F)cc1NC(=O)c1cccc(N(C)C)c1`, with -2.26% (inactive); and `COCCCNC(=O)C[C@H]1C[C@@]2(C(=O)OC)C(=C[C@H](C(C)(C)C)O[C@@H]2C)N(Cc2ccc3c(c2)OCO3)C1=O`, with 1.21% (inactive); and `COc1ccc([C@H]2OC(=O)C[C@H]2C(=O)N2CCN(c3ccccc3F)CC2)cc1OC`, with 0.9% (inactive).
As for `CC(=O)Oc1ccc(N(C(C)=O)S(=O)(=O)c2ccc3ccccc3c2)cc1Br`, the inhibition is 32.3% (active).
For `CCC1(C)Cc2c(sc3nnn(CC(=O)Nc4ccc(Cl)cc4)c(=O)c23)CO1` (stereo not drawn), the inhibition is -18.9% (inactive).
As to `CCCCc1c(-c2ccc(Br)cc2)ncn1CCc1ccccc1OC`, the inhibition is -0.8% (inactive).
Then `CN(C(=O)CCn1c(=S)oc2ccccc21)C1CCCCC1`, with 0.63% (inactive); and `CC(C)C(C#CC1CC1)N(Cc1ccc2c(c1)OCO2)C(N)=NC(=O)/C=C/c1cccc(C(F)(F)F)c1` (stereo not drawn), with 4.25% (inactive); and `COc1ccc(Cc2nc3ccc(C(=O)N4CCC(N(C)C)C4)cc3o2)cc1` (stereo not drawn), with -2.59% (inactive).
Then `Cc1cc(C)c(S(=O)(=O)NN=C2c3ccccc3[C@H]3Cc4csc[n+]4[C@@H]23)c(C)c1`, with 33.3% (active); and `Clc1ccc(-n2c(SC/C=C/c3ccccc3)nnc2-c2ccco2)cc1`, with -10.5% (inactive).
Then `O=S(=O)(/N=C(/Nc1ccccc1)c1ccccc1)c1cccs1`, with 1.09% (inactive); and `CCN1C(=O)/C(=C\N2CCOCC2)SC1=S`, with 9.79% (inactive).
Turning to `COCCNC(=O)Nc1ccc2nc(-c3ccco3)c(-c3ccco3)nc2c1`, the inhibition was 50.8% (active).
For the compound `CCOc1ccc(S(=O)(=O)NCCC(=O)NCC(C)(C)N2CCOCC2)cc1`, the inhibition is 4.91% (inactive).
Then `COCCCn1c(SCC(=O)Nc2oc(C)c3c(C)n[nH]c(=O)c23)nc2sc3c(c2c1=O)CCC3`, with -0.16% (inactive); and `CCN1C(=O)/C(=C2/Sc3ccccc3N2CCCS(=O)(=O)O)SC1=S`, with 9.75% (inactive) and 31.2% (active).
Then `COc1ccc(C)cc1NC(=O)c1[nH]c(C)c(C(C)=O)c1C`, with -2.22% (inactive).
Then `Oc1ccc(N=Cc2c(O)ccc3ccccc23)cc1`, with 51.1% (active).
As for `O=C(O)c1ccc2c(c1)C(=O)N(c1ccc(/C=C/C(=O)c3ccccc3)cc1)C2=O`, the inhibition was 39.1% (active).
As for `CCCNC(=O)Nc1ccc2c(c1)C(=O)N(C)[C@H]1CC[C@H](CC(=O)NCC3CCCCC3)O[C@@H]1CO2`, the inhibition is 12.2% (inactive).
Then `CCOc1ccc(/C(O)=C2\C(=O)C(=O)N(c3ccc(OC)cc3)C2c2ccccc2[N+](=O)[O-])cc1` (stereo not drawn), with 5.37% (inactive); and `CC(=O)Nc1ccc(S(=O)(=O)NC(C)C(=O)OCC(=O)NC2CCCC2)cc1` (stereo not drawn), with -2.25% (inactive).
Then `O=C(Nc1ccccc1[N+](=O)[O-])C1C(c2ccccc2)=C1c1ccccc1`, with -0.35% (inactive); and `COC(=O)c1cccc(Cn2ccc3ccc(-c4ccc5ccn(C(=O)c6ccccc6C)c5c4)cc32)c1`, with 1.96% (inactive); and `Cc1cc(/C=N/Nc2ccc([N+](=O)[O-])cn2)c(C)n1-c1cccc(C(=O)O)c1`, with 45.6% (active).
Then `C#CCCN([C@H](C(=O)OC)C(C)C)S(=O)(=O)c1ccc(F)cc1Br`, with -7.15% (inactive); and `Nc1[nH]c(C(=O)c2ccccc2)c(-c2ccc(Cl)cc2Cl)c1C(=O)c1ccccc1`, with -1.34% (inactive).
Turning to `C[C@H](C(=O)N(C)c1ccccc1)[C@@H](O)c1ccc(Cl)cc1`, the inhibition is 0.42% (inactive).
Then `CCOC(=O)[C@]12CCCC3=C1N(CCC3)C(=O)[C@@H](CC(=O)NCC13CC4CC(CC(C4)C1)C3)C2`, with 3.95% (inactive).
In the case of `O=C(NNc1c2ccccc2nc2ccccc12)c1cc2ccccc2cc1O`, the inhibition was 31.3% (active).
Then `OCCNCCOc1ccc(Cl)c(Cl)c1`, with 3.5% (inactive); and `COc1ccc(S(=O)(=O)NC(C)c2ccccc2)cc1C(=O)N1CCCCC1` (stereo not drawn), with 3.07% (inactive); and `COCCCN(C(=O)CSCc1ccc(C)cc1)c1c(N)n(Cc2ccccc2)c(=O)[nH]c1=O`, with 2.08% (inactive).
Then `COc1ccc(-n2c(SCC(=O)NC3CCCC3)nnc2-c2ccncc2)cc1`, with 3.8% (inactive); and `Brc1c(CSc2nncc3ccccc23)nc2ccccn12`, with -3.21% (inactive).
Then `CCOC(=O)[C@H]1Nc2ccc(Cl)cc2[C@@H]2[C@H]1C1CC(c3ccccc31)N2C(=O)OCc1ccccc1` (stereo partly drawn), with 46.2% (active).
